Measured values reported in ChEMBL document CHEMBL5113423, “Discovery and preclinical profile of sudapyridine (WX-081), a novel anti-tuberculosis agent” (Bioorg Med Chem Lett, 2022).
In brackets after ≈: the same amount, converted by molar mass.

Experiments:
[1] = system: Mycolicibacterium smegmatis; assay: Antimycobacterial activity against Mycobacterium smegmatis ATCC19420 assessed as mycobacterial growth inhibition; type: functional
[2] = system: Mycolicibacterium smegmatis; assay: Antimycobacterial activity against Mycobacterium smegmatis ATCC700084 assessed as mycobacterial growth inhibition; type: functional
[3] = system: Mycolicibacterium peregrinum; assay: Antimycobacterial activity against Mycobacterium peregrinum ATCC700686 assessed as mycobacterial growth inhibition; type: functional
[4] = Cytotoxicity against human HeLa cells; type: toxicity, cell-based
[5] = system: Mycobacterium tuberculosis; assay: Antimycobacterial activity against Mycobacterium tuberculosis H37Rv assessed as mycobacterial growth inhibition by low oxygen recovery assay; type: functional
Outline: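 M. tuberculosis H37Rv under hypoxic conditions, low-oxygen recovery assay (LORA) following Cho et al. Read-out is MIC.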

[6] = system: Mycobacterium tuberculosis; assay: Antimycobacterial activity against Mycobacterium tuberculosis H37Rv assessed as mycobacterial growth inhibition by microplate alamar blue assay; type: functional
Outline: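 M. tuberculosis H37Rv under normoxic conditions, microplate alamar blue assay (MABA) following Cho et al. Read-out is MIC.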

[7] = Cytotoxicity against African green monkey Vero cells; type: toxicity, cell-based; settings: chlorocebus sabaeus
[8] = biological target: Sodium channel protein type 5 subunit alpha (Homo sapiens, UniProt Q14524); assay: Inhibition of Nav1.5 (unknown origin)
Chain of Sodium channel protein type 5 subunit alpha (Q14524 whole entry): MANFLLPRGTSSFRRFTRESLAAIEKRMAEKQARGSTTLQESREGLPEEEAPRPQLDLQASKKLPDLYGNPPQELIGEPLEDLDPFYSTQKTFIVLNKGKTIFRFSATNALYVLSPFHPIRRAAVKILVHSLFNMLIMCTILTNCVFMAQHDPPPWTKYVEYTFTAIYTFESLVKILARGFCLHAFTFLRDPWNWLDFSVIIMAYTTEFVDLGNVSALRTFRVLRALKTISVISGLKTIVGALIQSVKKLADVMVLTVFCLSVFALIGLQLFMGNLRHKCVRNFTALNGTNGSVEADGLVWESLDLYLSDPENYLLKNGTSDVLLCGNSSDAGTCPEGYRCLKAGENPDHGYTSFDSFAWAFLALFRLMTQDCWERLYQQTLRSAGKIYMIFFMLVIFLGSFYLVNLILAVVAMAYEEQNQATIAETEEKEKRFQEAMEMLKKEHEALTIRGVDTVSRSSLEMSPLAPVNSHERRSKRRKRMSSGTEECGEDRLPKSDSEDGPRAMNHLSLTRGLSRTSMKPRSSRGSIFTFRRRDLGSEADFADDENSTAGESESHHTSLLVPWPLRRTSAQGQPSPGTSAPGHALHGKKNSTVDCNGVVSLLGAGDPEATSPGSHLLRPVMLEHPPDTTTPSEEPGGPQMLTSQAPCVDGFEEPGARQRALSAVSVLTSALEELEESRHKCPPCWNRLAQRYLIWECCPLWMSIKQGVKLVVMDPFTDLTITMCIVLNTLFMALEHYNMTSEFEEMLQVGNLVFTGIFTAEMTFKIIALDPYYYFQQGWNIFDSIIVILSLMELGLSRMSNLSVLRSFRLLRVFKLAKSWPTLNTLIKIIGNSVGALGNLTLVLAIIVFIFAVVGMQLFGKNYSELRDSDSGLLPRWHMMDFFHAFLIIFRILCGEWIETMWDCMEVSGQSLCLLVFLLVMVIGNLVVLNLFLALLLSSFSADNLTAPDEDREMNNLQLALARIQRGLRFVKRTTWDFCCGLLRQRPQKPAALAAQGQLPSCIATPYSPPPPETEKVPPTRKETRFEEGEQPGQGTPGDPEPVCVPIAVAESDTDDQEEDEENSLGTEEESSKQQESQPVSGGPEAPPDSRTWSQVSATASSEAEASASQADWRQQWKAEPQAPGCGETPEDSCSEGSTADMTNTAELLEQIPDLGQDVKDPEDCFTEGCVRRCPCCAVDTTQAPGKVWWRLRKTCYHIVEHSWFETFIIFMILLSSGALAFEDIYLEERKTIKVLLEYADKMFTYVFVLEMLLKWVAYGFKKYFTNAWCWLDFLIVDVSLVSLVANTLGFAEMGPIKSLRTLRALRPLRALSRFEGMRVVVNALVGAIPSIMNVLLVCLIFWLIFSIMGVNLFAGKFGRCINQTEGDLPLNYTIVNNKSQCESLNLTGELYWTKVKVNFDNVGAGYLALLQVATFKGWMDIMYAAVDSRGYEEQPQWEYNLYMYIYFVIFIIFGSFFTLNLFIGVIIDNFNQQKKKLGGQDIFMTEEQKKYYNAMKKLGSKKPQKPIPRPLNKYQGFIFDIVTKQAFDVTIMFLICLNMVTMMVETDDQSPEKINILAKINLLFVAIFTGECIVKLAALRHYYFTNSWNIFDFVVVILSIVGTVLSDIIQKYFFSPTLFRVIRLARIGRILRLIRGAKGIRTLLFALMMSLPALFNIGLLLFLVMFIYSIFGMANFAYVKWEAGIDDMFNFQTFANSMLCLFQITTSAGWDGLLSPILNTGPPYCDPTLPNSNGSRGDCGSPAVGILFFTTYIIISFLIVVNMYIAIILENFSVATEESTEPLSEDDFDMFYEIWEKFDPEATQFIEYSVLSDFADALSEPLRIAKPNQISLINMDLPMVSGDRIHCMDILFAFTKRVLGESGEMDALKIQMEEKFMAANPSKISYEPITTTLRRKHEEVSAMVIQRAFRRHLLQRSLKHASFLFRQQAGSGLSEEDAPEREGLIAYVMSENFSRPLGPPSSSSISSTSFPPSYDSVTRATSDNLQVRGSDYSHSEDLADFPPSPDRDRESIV

[9] = biological target: Voltage-gated inwardly rectifying potassium channel KCNH2 (Homo sapiens, UniProt Q12809); assay: Inhibition of human ERG; type: toxicity
Chain of Voltage-gated inwardly rectifying potassium channel KCNH2 (Q12809 whole entry): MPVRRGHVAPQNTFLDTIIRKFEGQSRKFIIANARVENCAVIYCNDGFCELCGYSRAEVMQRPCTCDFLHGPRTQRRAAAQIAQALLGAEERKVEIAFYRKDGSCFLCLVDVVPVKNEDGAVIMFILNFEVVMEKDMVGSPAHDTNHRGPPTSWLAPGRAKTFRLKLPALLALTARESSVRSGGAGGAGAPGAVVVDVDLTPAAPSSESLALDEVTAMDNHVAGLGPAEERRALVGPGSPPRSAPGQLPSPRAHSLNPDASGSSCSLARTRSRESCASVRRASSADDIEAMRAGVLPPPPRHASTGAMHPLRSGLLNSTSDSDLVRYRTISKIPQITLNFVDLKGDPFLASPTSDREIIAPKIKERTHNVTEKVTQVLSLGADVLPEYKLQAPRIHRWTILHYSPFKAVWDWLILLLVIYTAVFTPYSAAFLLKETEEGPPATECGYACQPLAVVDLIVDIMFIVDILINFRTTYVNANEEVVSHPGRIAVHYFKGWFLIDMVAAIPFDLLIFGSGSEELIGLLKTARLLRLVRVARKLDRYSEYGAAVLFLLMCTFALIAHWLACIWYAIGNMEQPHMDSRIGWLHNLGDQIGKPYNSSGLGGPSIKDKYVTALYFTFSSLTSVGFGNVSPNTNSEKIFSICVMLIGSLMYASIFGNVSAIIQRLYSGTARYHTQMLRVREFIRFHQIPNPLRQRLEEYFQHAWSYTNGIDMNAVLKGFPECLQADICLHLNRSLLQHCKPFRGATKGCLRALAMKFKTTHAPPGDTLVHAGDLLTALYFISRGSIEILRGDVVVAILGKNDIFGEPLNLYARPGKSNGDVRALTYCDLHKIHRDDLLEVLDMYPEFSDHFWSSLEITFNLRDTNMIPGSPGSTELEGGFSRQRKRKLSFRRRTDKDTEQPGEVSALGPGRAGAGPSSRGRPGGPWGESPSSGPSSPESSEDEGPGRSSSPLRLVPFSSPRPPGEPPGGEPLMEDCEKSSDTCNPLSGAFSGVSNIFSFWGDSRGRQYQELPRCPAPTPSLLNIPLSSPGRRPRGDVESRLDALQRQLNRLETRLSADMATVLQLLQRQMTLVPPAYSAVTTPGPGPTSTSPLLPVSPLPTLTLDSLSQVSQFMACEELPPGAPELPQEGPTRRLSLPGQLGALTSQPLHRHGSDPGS

[10] = system: Cardiac Purkinje fiber; assay: Effect on rabbit Purkinje fiber assessed as change in concentration of maximum upstroke velocity; type: functional, Oryctolagus cuniculus
[11] = biological target: Voltage-dependent L-type calcium channel subunit alpha-1C (Homo sapiens, UniProt Q13936); assay: Inhibition of human Cav1.2
[12] = system: Mycobacterium tuberculosis; assay: Antimycobacterial activity against drug-sensitive Mycobacterium tuberculosis assessed as mycobacterial growth inhibition; type: functional

Structure (SMILES) | CC50 [4] [µg/mL] | MIC [5] [µg/mL] | MIC [6] [µg/mL] | CC50 [7] [µg/mL] | also measured
COc1nc(-c2ccccc2)ccc1[C@@H](c1ccccc1)[C@@](O)(CCN(C)C)c1cccc2ccccc12 | – | – | – | – | MIC [1]: 1 µg/mL (≈ 1.99 µM); MIC [2]: 1 µg/mL (≈ 1.99 µM); MIC [3]: 0.5 µg/mL (≈ 0.995 µM)
COc1nc(-c2ccc(C#N)cc2)ccc1[C@@H](c1ccccc1)[C@@](O)(CCN(C)C)c1cccc2ccccc12 | > 64 | 0.77 (≈ 1.46 µM) | 0.44 (≈ 0.834 µM) | > 50 | –
COc1ncc(-c2ccccc2)cc1[C@@H](c1ccccc1)[C@@](O)(CCN(C)C)c1cc(F)ccc1F | – | 0.7 (≈ 1.43 µM) | 0.7 (≈ 1.43 µM) | > 50 | –
COc1nc(C2CCOCC2)ccc1[C@@H](c1ccccc1)[C@@](O)(CCN(C)C)c1cccc2ccccc12 | 22.5 (≈ 44.1 µM) | 2.7 (≈ 5.29 µM) | 1.3 (≈ 2.55 µM) | > 50 | –
COc1nc(-c2ccc(Cl)c(F)c2)ccc1[C@@H](c1ccccc1)[C@@](O)(CCN(C)C)c1cccc2ccccc12 | > 64 | 0.52 (≈ 0.937 µM) | 0.19 (≈ 0.342 µM) | > 50 | –
CNCC[C@@](O)(c1cccc2ccccc12)[C@H](c1ccccc1)c1cc2cc(Br)ccc2nc1OC | – | – | – | – | IC50 [8]: > 10 µM; IC50 [9]: 1.73 µM; Activity [10]: 0.3 µM; IC50 [11]: 0.75 µM
CNCC[C@@](O)(c1cccc2ccccc12)[C@H](c1ccccc1)c1ccc(-c2ccc(Cl)cc2)nc1OC | – | – | – | – | IC50 [8]: > 10 µM; IC50 [9]: 1.89 µM; Activity [10]: >3 µM; IC50 [11]: > 3 µM
COc1ccc(-c2ccc([C@@H](c3ccccc3)[C@@](O)(CCN(C)C)c3cccc4ccccc34)c(OC)n2)cc1 | > 64 | 0.19 (≈ 0.357 µM) | 0.33 (≈ 0.62 µM) | > 50 | –
COc1nc(C2CCCCC2)ccc1[C@@H](c1ccccc1)[C@@](O)(CCN(C)C)c1cccc2ccccc12 | 57.7 (≈ 113 µM) | 1.8 (≈ 3.54 µM) | – | 32.3 (≈ 63.5 µM) | –
COc1nc(-c2cccc(Cl)c2)ccc1[C@@H](c1ccccc1)[C@@](O)(CCN(C)C)c1cccc2ccccc12 | – | 1.36 (≈ 2.53 µM) | 2.73 (≈ 5.08 µM) | > 50 | –
COc1nc(-c2ccc(F)cc2)ccc1[C@@H](c1ccccc1)[C@@](O)(CCN(C)C)c1cccc2ccccc12 | > 64 | 0.71 (≈ 1.36 µM) | 0.34 (≈ 0.653 µM) | > 50 | –
COc1nc(-c2ccccc2Cl)ccc1[C@@H](c1ccccc1)[C@@](O)(CCN(C)C)c1cccc2ccccc12 | > 64 | 3.03 (≈ 5.64 µM) | 1.17 (≈ 2.18 µM) | > 50 | –
COc1ncc(-c2ccccc2)cc1[C@@H](c1ccccc1)[C@@](O)(CCN(C)C)c1cccc(F)c1F | 28.1 (≈ 57.5 µM) | 0.5 (≈ 1.02 µM) | 0.6 (≈ 1.23 µM) | > 50 | –
CO[C@H]1/C=C/O[C@@]2(C)Oc3c(C)c(O)c4c(O)c(c(/C=N/N5CCN(C)CC5)c(O)c4c3C2=O)NC(=O)/C(C)=C\C=C\[C@H](C)[C@H](O)[C@@H](C)[C@@H](O)[C@@H](C)[C@H](OC(C)=O)[C@@H]1C [RIFAMPIN] | – | – | – | – | MIC50 [12]: 0.035 µg/mL (≈ 0.0425 µM); MIC90 [12]: 0.057 µg/mL (≈ 0.0693 µM)
COc1nc(-c2ccccc2F)ccc1[C@@H](c1ccccc1)[C@@](O)(CCN(C)C)c1cccc2ccccc12 | – | 0.57 (≈ 1.09 µM) | 1.41 (≈ 2.71 µM) | > 50 | –
COc1nc(-c2cccc(F)c2)ccc1[C@@H](c1ccccc1)[C@@](O)(CCN(C)C)c1cccc2ccccc12 | 62.8 (≈ 121 µM) | 1.18 (≈ 2.27 µM) | 0.48 (≈ 0.922 µM) | > 50 | –
NNC(=O)c1ccncc1 [ISONIAZID] | – | – | – | – | MIC50 [12]: 0.024 µg/mL (≈ 0.175 µM); MIC90 [12]: 0.032 µg/mL (≈ 0.233 µM)
COc1nc(-c2ccncc2)ccc1[C@@H](c1ccccc1)[C@@](O)(CCN(C)C)c1cccc2ccccc12 | 9.6 (≈ 19.1 µM) | – | 0.7 (≈ 1.39 µM) | > 50 | –
COc1nc(C(C)(C)C)ccc1[C@@H](c1ccccc1)[C@@](O)(CCN(C)C)c1cccc2ccccc12 | > 64 | 2.7 (≈ 5.59 µM) | 1.3 (≈ 2.69 µM) | 27.6 (≈ 57.2 µM) | –
COc1nc(-c2ccc(OC(F)(F)F)cc2)ccc1[C@@H](c1ccccc1)[C@@](O)(CCN(C)C)c1cccc2ccccc12 | > 64 | 0.61 (≈ 1.04 µM) | 0.03 (≈ 0.0511 µM) | > 50 | –
COc1nc(-c2ccc(Br)cc2)ccc1[C@@H](c1ccccc1)[C@@](O)(CCN(C)C)c1cccc2ccccc12 | > 64 | 0.22 (≈ 0.378 µM) | 0.22 (≈ 0.378 µM) | > 50 | –
COc1ncc(-c2ccccc2)cc1[C@@H](c1ccccc1)[C@@](O)(CCN(C)C)c1ccccc1 | 11.9 (≈ 26.3 µM) | 1.2 (≈ 2.65 µM) | 1.5 (≈ 3.31 µM) | > 50 | –
COc1nc(-c2ccsc2)ccc1[C@@H](c1ccccc1)[C@@](O)(CCN(C)C)c1cccc2ccccc12 | > 64 | – | – | 24.4 (≈ 48 µM) | –
NC[C@H]1O[C@H](O[C@H]2[C@H](O)[C@@H](O[C@H]3O[C@H](CO)[C@@H](O)[C@H](N)[C@H]3O)[C@H](N)C[C@@H]2N)[C@H](O)[C@@H](O)[C@@H]1O [KANAMYCIN] | – | – | – | – | MIC50 [12]: 1.22 µg/mL (≈ 2.52 µM); MIC90 [12]: 1.91 µg/mL (≈ 3.94 µM)
COc1nc(-c2ccc(C(F)(F)F)cc2)ccc1[C@@H](c1ccccc1)[C@@](O)(CCN(C)C)c1cccc2ccccc12 | > 64 | 0.63 (≈ 1.1 µM) | 0.96 (≈ 1.68 µM) | > 50 | –
COc1ncc(-c2ccccc2)cc1[C@@H](c1ccccc1)[C@@](O)(CCN(C)C)c1cc(F)cc(F)c1 | 28.8 (≈ 58.9 µM) | 0.4 (≈ 0.819 µM) | 0.7 (≈ 1.43 µM) | > 50 | –
COc1ncc(-c2ccccc2)cc1[C@@H](c1ccccc1)[C@@](O)(CCN(C)C)c1cccc2ccccc12 | 30.4 (≈ 60.5 µM) | 0.7 (≈ 1.39 µM) | 1.1 (≈ 2.19 µM) | > 50 | MIC [1]: 0.0312 µg/mL (≈ 0.0622 µM); MIC [2]: 0.0625 µg/mL (≈ 0.124 µM); MIC [3]: 0.0625 µg/mL (≈ 0.124 µM)
COc1nc(-c2cnsc2)ccc1[C@@H](c1ccccc1)[C@@](O)(CCN(C)C)c1cccc2ccccc12 | 28.8 (≈ 56.5 µM) | 3.9 (≈ 7.65 µM) | 1.9 (≈ 3.73 µM) | 26.3 (≈ 51.6 µM) | –
